Paper PMC3763817 (Chemistry & biology, 2013)
Changes are numbered by the printed parent chain. Names may count otherwise. Blank lines part the entries; values can stand above or below the molecule they belong to. Square brackets hold non-standard residues; d marks the D form. Ends that are not written are not given here. Peptide text beside a SMILES is read from it. * marks the point of attachment. Biotin = O=C1N[C@H]2[C@H](CS[C@H]2CCCCC(=O)*)N1; lc = a hydrocarbon chain of 6 methylene groups; Abu = CC[C@H](N)C(=O)O; Dap = NC[C@H](N)C(=O)O; Acryloyl = C=CC(=O)*

Experiments:
wt Siah1 = assay: MALDI-TOF MS of covalent modification, wt Siah1; format: binding; details: protein incubated with peptide in 0.5x PBS (Figures 2e, 3d)
How it was run: (§1)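 Siah1 residues 81-282 (wild type or T156C mutant) from pET15b expression, incubated with peptide in 0.5x PBS. Equal volumes of sample and sinapic acid matrix (20 mg/ml in 50% acetonitrile-0.1% TFA) were co-crystallised on target and air-dried 5 min. Controls were buffer-only and protein spectra. Peaks were picked by centroid mass find (S/N threshold 5, peak width 40 m/z, 80% height, Top Hat baseline subtraction).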

Siah1 T156C = assay: MALDI-TOF MS of covalent modification, Siah1 T156C; format: binding; details: protein incubated with peptide in 0.5x PBS (Figure 2d)
How it was run: as §1

T156C Siah1 = assay: X-ray crystal structure of BI-117C3/T156C Siah1 complex; format: binding; details: crystal structure at 2.8 Å, judged by refined atomic B-factors
How it was run: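 Siah1 residues 81–282 with T156C mutation, purified by a published method, mixed with 2-fold excess test peptide at 4 °C for 16–18 h. Doubly peptide-bound dimer isolated by anion exchange. Sitting-drop vapour-diffusion crystals grown over 60–65% MPD, 100 mM N,N-bis(2-hydroxyethyl)glycine pH 9.0. Synchrotron data; molecular replacement using a refined covalent peptide–Siah1 dimer as search model.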

[1] = molecular target: T1, his6-Siah1 T156C (aa 81-282) (Homo sapiens, UniProt Q8IUQ4, T156C); assay: DELFIA displacement of biotin-PHYL, mutant T156C Siah; format: binding
T1 sequence (Q8IUQ4 81-282 T156C): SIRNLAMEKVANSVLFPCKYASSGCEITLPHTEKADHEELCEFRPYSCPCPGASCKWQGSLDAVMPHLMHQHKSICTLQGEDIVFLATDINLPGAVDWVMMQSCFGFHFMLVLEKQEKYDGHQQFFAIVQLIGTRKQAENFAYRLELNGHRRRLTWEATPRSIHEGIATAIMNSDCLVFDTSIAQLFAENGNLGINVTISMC

his6-Siah1 (aa 81-282) [2] = molecular target: T2, his6-Siah1 (aa 81-282) (Homo sapiens, UniProt Q8IUQ4); assay: DELFIA displacement of biotin-PHYL, wild type Siah; format: binding
T2 sequence (Q8IUQ4 81-282): T1 sequence (Q8IUQ4 81-282 T156C) with C76T

[3] = system: substrate-binding domain of Siah; details: ref House et al., 2003, 2006; cited from earlier work
[4] = molecular target: T3, his6-Siah1 T156C (aa 81-282) (UniProt Q8IUQ4 81-282, T156C); assay: DELFIA displacement assay
T3 sequence (looked up): T1 sequence (Q8IUQ4 81-282 T156C)

his6-Siah1 (aa 81-282) [5] = molecular target: T4, his6-Siah1 (aa 81-282) (UniProt Q8IUQ4 81-282); assay: DELFIA displacement assay
T4 sequence (looked up): T1 sequence (Q8IUQ4 81-282 T156C) with C76T

crystal structure = molecular target: the molecule itself; assay: crystal structure
[6] = molecular target: T3, his6-Siah1 T156C (aa 81-282); assay: DELFIA displacement assay; remark: listed apart in the source

Molecule: C=CC(=O)NCCCC[C@H](NC(=O)[C@@H]1CCCN1C(=O)[C@H](CCCNC(=N)N)NC(=O)[C@@H](NC(=O)[C@H](CCSC)NC(=O)[C@H](C)NC(=O)[C@@H](NC(=O)[C@@H]1CCCN1C(=O)[C@H](CCCNC(=N)N)NC(=O)[C@H](CC(C)C)NC(=O)[C@H](CCCCN)NC(C)=O)C(C)C)C(C)C)C(=O)N[C@H](C(=O)N[C@@H](CCCNC(=N)N)C(N)=O)C(C)C [BI-107F7] (Ac-KLRPVAMVRPK(Acryloyl)VR-NH2)
Covalent modification of wt Siah1 by MALDI-TOF mass spectrometry (wt Siah1): confirmed the formation of the covalent complex

Molecule: C=CC(=O)NC[C@H](NC(=O)[C@@H](NC(=O)[C@@H]1CCCN1C(=O)[C@H](CCCNC(=N)N)NC(=O)[C@H](CC(C)C)NC(=O)[C@H](CCCCN)NC(C)=O)C(C)C)C(=O)N[C@@H](CCSC)C(=O)N[C@H](C(=O)N[C@@H](CCCNC(=N)N)C(=O)N1CCC[C@H]1C(=O)N[C@@H](Cc1c[nH]c2ccccc12)C(=O)N[C@H](C(=O)N[C@@H](CCCNC(=N)N)C(N)=O)C(C)C)C(C)C [BI-117C3] (Ac-KLRPV[Dap](Acryloyl)MVRPWVR-NH2)
Covalent modification of Siah1 T156C by MALDI-TOF mass spectrometry (Siah1 T156C): expected mass increase
Covalent modification of wt Siah1 by MALDI-TOF mass spectrometry (wt Siah1): unable to covalently modify wt Siah1
Efficiency of covalent thioether bond formation to Cys156 (T156C Siah1): ~ 100%

Molecule: Ac-QQERTKLRPVAMVRPTVRVQPQL-NH2 [PHYL]
Affinity for the substrate-binding domain of Siah [3]: low micromolar affinity

Molecule: Ac-RQIKIWFQNRRMKWKKPPPPPPPPPPQQERTKLRPVAMVRPTVRVQPQL-NH2 [PEN-P10-PHYL, reference compound]
IC50 (his6-Siah1 (aa 81-282) [2]): 1000 nM

Molecule: Ac-KLRPVAMVRPTVR-NH2 [BI-107D1 (Ac-KLRPVAMVRPTVR-NH2)]
IC50 [4]: 1000 nM
IC50 (his6-Siah1 (aa 81-282) [5]): 1000 nM

Molecule: Ac-KLRPVAMVRPWVR-NH2 [BI-107F1 (Ac-KLRPVAMVRPWVR-NH2)]
IC50 [4]: 400 nM

B1: Siah1 81-282 (wild-type) (domain or fragment, UniProt Q8IUQ4 81-282, looked up)
chain: T1 sequence (Q8IUQ4 81-282 T156C) with C76T
binding result (crystal structure): binds

B2: Siah1 81-282 (T156C mutant), for crystallographic studies (domain or fragment, UniProt Q8IUQ4 81-282, looked up)
chain: T1 sequence (Q8IUQ4 81-282 T156C)
binding result (crystal structure): binds

Now from value to molecule:

IC50 [1]: 1000 nM
IC50 (his6-Siah1 (aa 81-282) [2]): 1000 nM
Molecule: Ac-KLRPVAMVRPTVR-NH2 [BI-107D1]

IC50 [4]: 900 nM
Molecule: Ac-KLRPVAMVRPMVR-NH2 [BI-107E12 (Ac-KLRPVAMVRPMVR-NH2)]

IC50 (his6-Siah1 (aa 81-282) [5]): 500 nM
Molecule: Ac-QQERTKLRPVAMVRPTVRVQPQL-NH2 [PHYL (Ac-QQERTKLRPVAMVRPTVRVQPQL-NH2)]

IC50 [4]: 2000 nM
IC50 (his6-Siah1 (aa 81-282) [5]): 2000 nM
Molecule: Ac-KLRPV[Abu]MVRPTVR-NH2 [BI-107E1 (Ac-KLRPVεMVRPTVR-NH2)]

binding result [6]: binds
Molecule: {Biotin-lc}-QQERTKLRPVAMVRPTVRVQPQL [biotin-PHYL (biotin-lc-QQERTKLRPVAMVRPTVRVQPQL)]

IC50 (his6-Siah1 (aa 81-282) [5]): 100 nM
Molecule: Ac-KLRPVAMVRPK(Acryloyl)VR-NH2 [BI-107F7 (Ac-KLRPVAMVRPαVR-NH2)]

IC50 [4]: 6 nM
IC50 (his6-Siah1 (aa 81-282) [5]): > 100000 nM
B3: BI-117C3 (Ac-KLRPVδMVRPWVR-NH2) (peptide)
chain: Ac-KLRPV[Dap](Acryloyl)MVRPWVR-NH2
SMILES: C=CC(=O)NC[C@H](NC(=O)[C@@H](NC(=O)[C@@H]1CCCN1C(=O)[C@H](CCCNC(=N)N)NC(=O)[C@H](CC(C)C)NC(=O)[C@H](CCCCN)NC(C)=O)C(C)C)C(=O)N[C@@H](CCSC)C(=O)N[C@H](C(=O)N[C@@H](CCCNC(=N)N)C(=O)N1CCC[C@H]1C(=O)N[C@@H](Cc1c[nH]c2ccccc12)C(=O)N[C@H](C(=O)N[C@@H](CCCNC(=N)N)C(N)=O)C(C)C)C(C)C
